Results as given in PMC3172161 (ACS chemical neuroscience, 2011).
Like-named read-outs stand apart in the source and are kept apart here. Each block holds one molecule with its values, some of them ahead of it.

Experiments:
rat mGlu5 [1] = biological target: T1, rat mGlu5 (Rattus norvegicus, UniProt P31424); assay: Calcium mobilization assay; format: cell-based; conditions: for % Glu Max: amplitude of response in the presence of 30 μM test compound as a percentage of maximal response (100 μM glutamate)
In short: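 HEK293A cells stably expressing rat mGlu5 were plated at 20K/well and grown overnight at 37 °C in 6% CO2. They were loaded with 2 μM Fluo-4 AM at 37 °C in HBSS with 20 mM HEPES and 2.5 mM probenecid. Compound (10-point 1:3 series, 30 μM–1 nM final) was added 140 s before EC20 glutamate, then EC80 glutamate 74 s later. Ca2+ fluorescence read at 1 Hz; IC50 from four-parameter logistic fit.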

[2] = biological target: mGlu5 in rat cortical astrocytes (Rattus norvegicus, UniProt P31424); assay: Rat cortical astrocytes assay; format: cell-based; conditions: fixed concentration 10 μM, increasing concentrations of glutamate
mGlu7 = mGlu7 (Homo sapiens, UniProt Q14831); assay: Cell based functional selectivity assay
mGlu8 = mGlu8 (Homo sapiens, UniProt O00222); assay: Cell based functional selectivity assay
[3] = Stability in liver microsomes; format: in vitro ADME; conditions: mouse liver microsomes; 1 μM, 15 min, 37 °C, NADPH
In short: (§1)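 Test compound at 1 μM was incubated 15 min at 37 °C with shaking, with human or mouse liver microsomes, phosphate buffer and NADPH. Samples were analysed by UPLC-ESI-MS/MS on a C18 column with a formic acid/acetonitrile gradient. % parent remaining was calculated against similarly prepared un-incubated controls.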

mGlu2 = mGlu2 (Homo sapiens, UniProt Q14416); assay: Cell based functional selectivity assay
[4] = Mouse pharmacokinetic study, intraperitoneal dosing; format: in vivo
In short: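 Male CD-1 mice (~30 g) received 10 mg/kg ip as a 0.5 mg/ml microsuspension in 10% Tween 80/water (20 ml/kg). Plasma (cardiac puncture, EDTA) and PBS-washed brains were collected at 15, 30, 60, 180 and 360 min, n=3 per time. Brains homogenized 1:5 (w/w) in PBS; samples precipitated with acetonitrile plus internal standard and run on HPLC/MS/MS. Dilution-corrected; noncompartmental analysis.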

[5] = Brain homogenate binding assay; format: in vitro ADME; conditions: mouse
In short: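 Fresh mouse brains (6–8) were homogenized 1:3 (w/w) in PBS on ice, spiked at 1000 ng/g and run in triplicate. Rapid equilibrium dialysis was against PBS for 4 h at 37 °C, 130 rpm. Matrix-balanced aliquots were extracted with acetonitrile/internal standard and analysed by LC/MS/MS. fu = buffer/homogenate peak-area ratio, corrected for homogenate dilution.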

[6] = Plasma protein binding assay; format: in vitro ADME; conditions: human
mGlu3 = mGlu3 (Homo sapiens, UniProt Q14832); assay: Cell based functional selectivity assay
[7] = Plasma protein binding assay; format: in vitro ADME; conditions: mouse
C57Bl/6J mice [8] = assay: Operant sensation seeking; format: in vivo, mouse; conditions: 10 min prior to sessions
In short: (§2)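 Male C57Bl/6J mice (3–5 weeks) responded for varied visual and auditory stimuli: 10–14 daily 1 h FR-1 sessions, then 2 h progressive-ratio sessions. Test compound (0, 3, 10, 30 mg/kg in 10% Tween-80) or reference NAM (0, 1.5, 5, 15 mg/kg in saline; 12 FR sessions) given ip, 20 ml/kg, 10 min pre-session. Latin square, doses 48 h apart. Reinforcers earned analysed by repeated-measures ANOVA/Dunnett.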

C57Bl/6J mice [9] = assay: Food reinforcer self-administration, progressive ratio responding; format: in vivo, mouse; conditions: 3, 10, 30 mg/kg i.p., 10 min prior to sessions
In short: as §2, with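 “~40 μl of 10% vanilla Ensure:” for “varied visual and auditory stimuli:”, “saline)” for “saline; 12 FR sessions)”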

[10] = Stability in liver microsomes; format: in vitro ADME; conditions: human liver microsomes; 1 μM, 15 min, 37 °C, NADPH
In short: as §1

mGlu1 = mGlu1 (Homo sapiens, UniProt Q13255); assay: Cell based functional selectivity assay
mGlu4 = mGlu4 (Homo sapiens, UniProt Q14833); assay: Cell based functional selectivity assay
male CD-1 mice = assay: Marble burying model of anxiety; format: in vivo, mouse; conditions: 15 minute pretreatment
In short: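 Male CD-1 mice (30–35 g) were habituated 30 min to the test room. After 15 min pretreatment each was placed alone in a cage with 12 evenly spaced marbles on 2.5 cm bedding. Burying recorded over 30 min; counterbalanced design; Dunnett's test versus vehicle.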

rat mGlu5 [11] = biological target: T1, rat mGlu5; assay: Radioligand binding assay, [3H]methoxyPEPy competition
In short: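 Competition binding used membranes from rat mGlu5 HEK293A cells (40 μg/well) in 50 mM Tris/0.9% NaCl, pH 7.4, with [3H]methoxyPEPy (2 nM final) and test compound. Incubation was 1 h at room temperature with shaking, then GF/B filtration, 3–4 buffer washes and scintillation counting. Non-specific binding defined with 5 μM MPEP; curves fitted by four-parameter logistic equation.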

[12] = male, CD-1, mouse, brain, ip, 10 mg/kg
[13] = mouse, 10 mg/kg intraperitoneal

T1 sequence (P31424 21-1203): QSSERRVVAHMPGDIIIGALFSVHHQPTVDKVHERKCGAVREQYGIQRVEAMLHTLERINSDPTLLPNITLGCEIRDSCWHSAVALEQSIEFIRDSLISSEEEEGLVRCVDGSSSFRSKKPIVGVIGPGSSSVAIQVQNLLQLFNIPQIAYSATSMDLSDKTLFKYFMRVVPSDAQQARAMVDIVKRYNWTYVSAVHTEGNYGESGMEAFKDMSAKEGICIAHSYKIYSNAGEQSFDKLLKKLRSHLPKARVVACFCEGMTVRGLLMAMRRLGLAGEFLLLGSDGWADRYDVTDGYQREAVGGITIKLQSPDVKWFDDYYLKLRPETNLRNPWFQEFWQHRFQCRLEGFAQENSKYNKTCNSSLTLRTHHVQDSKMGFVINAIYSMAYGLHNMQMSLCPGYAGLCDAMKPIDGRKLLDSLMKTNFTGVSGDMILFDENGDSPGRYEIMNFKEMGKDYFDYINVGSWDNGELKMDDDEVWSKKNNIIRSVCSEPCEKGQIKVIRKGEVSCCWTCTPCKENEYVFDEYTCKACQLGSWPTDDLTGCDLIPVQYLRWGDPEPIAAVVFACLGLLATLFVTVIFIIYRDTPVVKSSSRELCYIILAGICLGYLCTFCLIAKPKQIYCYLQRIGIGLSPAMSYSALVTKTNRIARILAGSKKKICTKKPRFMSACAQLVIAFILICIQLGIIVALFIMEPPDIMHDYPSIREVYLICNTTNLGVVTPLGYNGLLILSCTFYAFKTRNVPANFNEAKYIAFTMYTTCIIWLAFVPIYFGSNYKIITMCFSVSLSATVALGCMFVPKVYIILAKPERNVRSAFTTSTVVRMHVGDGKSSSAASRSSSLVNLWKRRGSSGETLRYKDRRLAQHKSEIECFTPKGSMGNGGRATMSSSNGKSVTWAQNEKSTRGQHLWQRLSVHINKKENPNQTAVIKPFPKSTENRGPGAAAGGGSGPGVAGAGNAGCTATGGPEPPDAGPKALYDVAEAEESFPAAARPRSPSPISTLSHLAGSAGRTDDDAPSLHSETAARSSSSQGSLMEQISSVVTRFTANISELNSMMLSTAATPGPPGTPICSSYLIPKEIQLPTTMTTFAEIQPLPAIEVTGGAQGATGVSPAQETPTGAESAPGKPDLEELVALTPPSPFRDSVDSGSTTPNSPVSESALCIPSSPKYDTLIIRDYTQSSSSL
Sequence of mGlu4 (Q14833 33-912): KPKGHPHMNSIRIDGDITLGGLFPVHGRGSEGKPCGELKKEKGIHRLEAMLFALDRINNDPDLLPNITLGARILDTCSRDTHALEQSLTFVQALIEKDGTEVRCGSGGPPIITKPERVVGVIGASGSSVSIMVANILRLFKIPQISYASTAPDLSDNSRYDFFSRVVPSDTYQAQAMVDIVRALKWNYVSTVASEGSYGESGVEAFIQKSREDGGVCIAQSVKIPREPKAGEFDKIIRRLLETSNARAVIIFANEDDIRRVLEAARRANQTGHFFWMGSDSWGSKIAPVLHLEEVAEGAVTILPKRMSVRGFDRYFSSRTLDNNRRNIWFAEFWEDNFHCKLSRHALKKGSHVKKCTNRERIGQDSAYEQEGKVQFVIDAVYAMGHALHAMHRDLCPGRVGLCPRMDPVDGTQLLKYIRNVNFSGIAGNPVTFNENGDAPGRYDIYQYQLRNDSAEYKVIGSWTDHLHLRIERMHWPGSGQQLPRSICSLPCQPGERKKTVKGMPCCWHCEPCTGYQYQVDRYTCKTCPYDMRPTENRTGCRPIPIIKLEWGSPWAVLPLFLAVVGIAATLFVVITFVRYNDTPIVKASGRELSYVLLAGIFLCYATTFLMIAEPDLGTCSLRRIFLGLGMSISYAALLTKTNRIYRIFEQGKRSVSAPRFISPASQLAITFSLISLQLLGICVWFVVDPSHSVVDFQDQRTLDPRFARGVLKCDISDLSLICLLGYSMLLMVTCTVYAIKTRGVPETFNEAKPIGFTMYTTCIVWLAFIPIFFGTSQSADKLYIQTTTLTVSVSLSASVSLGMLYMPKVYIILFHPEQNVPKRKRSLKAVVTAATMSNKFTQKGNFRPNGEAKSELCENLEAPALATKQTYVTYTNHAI
Sequence of mGlu3 (Q14832 23-879): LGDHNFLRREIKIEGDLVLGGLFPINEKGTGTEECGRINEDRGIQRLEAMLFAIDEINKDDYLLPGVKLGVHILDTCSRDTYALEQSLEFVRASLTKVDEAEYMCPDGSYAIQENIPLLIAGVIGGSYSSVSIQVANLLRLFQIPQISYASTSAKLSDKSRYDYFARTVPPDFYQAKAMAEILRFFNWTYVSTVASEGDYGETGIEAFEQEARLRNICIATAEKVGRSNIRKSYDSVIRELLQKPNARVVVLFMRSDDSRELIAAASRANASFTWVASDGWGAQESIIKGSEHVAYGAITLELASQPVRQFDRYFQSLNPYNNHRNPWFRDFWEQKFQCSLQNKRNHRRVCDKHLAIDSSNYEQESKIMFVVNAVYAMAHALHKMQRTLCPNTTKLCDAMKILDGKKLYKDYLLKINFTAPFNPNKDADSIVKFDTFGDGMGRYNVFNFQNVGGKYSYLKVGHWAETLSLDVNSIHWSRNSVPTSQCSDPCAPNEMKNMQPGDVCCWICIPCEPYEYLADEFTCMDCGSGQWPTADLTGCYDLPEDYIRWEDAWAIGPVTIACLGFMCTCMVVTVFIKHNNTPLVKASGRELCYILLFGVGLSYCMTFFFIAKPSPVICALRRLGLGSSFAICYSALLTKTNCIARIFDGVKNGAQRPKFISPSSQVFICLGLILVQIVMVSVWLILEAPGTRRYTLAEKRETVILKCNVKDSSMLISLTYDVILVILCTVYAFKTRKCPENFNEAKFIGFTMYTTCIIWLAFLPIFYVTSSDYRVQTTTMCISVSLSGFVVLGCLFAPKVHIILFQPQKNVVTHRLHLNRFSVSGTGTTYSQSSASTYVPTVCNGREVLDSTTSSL
Sequence of mGlu2 (Q14416 19-872): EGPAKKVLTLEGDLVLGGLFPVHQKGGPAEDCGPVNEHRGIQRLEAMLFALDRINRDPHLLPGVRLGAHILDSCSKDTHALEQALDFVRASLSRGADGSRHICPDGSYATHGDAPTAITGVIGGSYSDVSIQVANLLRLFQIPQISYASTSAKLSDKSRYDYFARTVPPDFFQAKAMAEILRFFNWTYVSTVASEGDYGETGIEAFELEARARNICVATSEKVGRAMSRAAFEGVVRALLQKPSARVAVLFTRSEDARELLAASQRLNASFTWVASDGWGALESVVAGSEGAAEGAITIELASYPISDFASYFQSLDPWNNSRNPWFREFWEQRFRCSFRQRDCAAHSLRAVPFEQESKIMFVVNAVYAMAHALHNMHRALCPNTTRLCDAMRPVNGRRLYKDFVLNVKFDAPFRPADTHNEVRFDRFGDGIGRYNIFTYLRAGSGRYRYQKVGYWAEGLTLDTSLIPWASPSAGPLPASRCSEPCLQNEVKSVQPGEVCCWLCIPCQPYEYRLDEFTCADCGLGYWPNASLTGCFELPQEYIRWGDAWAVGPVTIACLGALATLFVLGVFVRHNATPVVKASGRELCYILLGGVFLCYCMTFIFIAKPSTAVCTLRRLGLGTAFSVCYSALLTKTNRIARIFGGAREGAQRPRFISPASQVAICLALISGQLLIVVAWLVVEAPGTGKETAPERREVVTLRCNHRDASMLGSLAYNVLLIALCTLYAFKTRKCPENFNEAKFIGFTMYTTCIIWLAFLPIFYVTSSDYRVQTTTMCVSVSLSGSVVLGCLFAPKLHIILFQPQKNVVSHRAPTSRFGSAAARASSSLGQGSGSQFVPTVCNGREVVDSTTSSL
Sequence of mGlu5 in rat cortical astrocytes (P31424 21-1203): as the sequence (P31424 21-1203) above
Sequence of mGlu1 (Q13255 19-1194): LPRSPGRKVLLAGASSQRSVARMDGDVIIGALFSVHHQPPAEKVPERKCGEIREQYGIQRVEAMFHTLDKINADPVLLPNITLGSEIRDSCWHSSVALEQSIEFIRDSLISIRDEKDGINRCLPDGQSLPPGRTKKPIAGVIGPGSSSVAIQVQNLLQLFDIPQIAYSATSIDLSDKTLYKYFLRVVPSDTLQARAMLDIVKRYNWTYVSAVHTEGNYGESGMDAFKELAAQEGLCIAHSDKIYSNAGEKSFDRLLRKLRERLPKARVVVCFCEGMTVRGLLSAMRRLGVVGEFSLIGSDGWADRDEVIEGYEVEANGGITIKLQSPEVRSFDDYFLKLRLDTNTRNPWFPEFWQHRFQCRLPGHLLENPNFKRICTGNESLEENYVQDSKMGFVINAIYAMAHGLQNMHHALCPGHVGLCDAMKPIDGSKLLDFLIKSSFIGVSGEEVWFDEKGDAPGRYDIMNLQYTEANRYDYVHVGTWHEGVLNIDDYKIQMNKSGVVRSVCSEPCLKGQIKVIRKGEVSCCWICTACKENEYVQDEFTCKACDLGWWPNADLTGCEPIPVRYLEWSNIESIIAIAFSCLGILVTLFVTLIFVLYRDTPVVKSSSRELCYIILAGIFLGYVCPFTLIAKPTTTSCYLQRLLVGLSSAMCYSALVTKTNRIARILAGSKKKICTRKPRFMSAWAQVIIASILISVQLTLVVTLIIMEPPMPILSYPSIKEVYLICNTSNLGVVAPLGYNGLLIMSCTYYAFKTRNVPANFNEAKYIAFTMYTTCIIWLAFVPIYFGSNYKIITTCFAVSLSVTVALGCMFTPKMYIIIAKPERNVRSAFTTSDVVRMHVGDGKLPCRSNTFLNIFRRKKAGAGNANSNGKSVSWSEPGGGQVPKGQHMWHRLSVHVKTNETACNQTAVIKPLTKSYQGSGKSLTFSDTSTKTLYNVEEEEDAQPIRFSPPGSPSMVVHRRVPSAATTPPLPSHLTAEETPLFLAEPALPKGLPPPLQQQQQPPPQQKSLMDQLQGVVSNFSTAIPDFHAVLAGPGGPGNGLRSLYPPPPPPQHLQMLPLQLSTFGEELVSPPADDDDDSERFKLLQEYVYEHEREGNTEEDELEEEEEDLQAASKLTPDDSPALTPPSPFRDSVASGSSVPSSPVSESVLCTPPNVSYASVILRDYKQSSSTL

% Glu Max (rat mGlu5 [1]; average of n ≥ 3): 1.2 ± 0.3%
IC50 (rat mGlu5 [1]; read-out: mGlu5 IC50, calcium mobilization, EC80 glutamate, HEK293A cells expressing rat mGlu5, average of n ≥ 3): 9.5 ± 1.6 nM
SMILES: Cc1ccc2ccc(-c3cc(F)cc(C#N)c3)cc2n1 [Compound 3, reference compound]

IC50 (rat mGlu5 [1]): 61 ± 7 nM
% Glu Max (rat mGlu5 [1]; average of n ≥ 3): 0.63 ± 0.12%
blockade of the glutamate response [2]: near complete blockade
selectivity, activity against mGlu7 (mGlu7): inactive
selectivity, activity against mGlu8 (mGlu8): inactive
% Parent Remaining [3]: 18%
selectivity, activity against mGlu2 (mGlu2): inactive
Tmax [4, 12]: 15 min
concentration at 30 min [4, 12]: 3.75 µM
AUC(0-t) ([4]; male, CD-1, mouse, plasma, ip, 10 mg/kg): 801 ng·h/mL
AUC0-6h in brain [4, 13]: 1530 ng·h/g
brain exposure until the one hour time point [4, 13]: above 500 ng/g
exposure in brain relative to plasma ([4]; mouse, 10 mg/kg intraperitoneal, AUC0-6h): nearly two fold higher
brain exposure expected at 30 mg/kg ([4]; mouse, assuming a dose linear increase in exposure from the 10 mg/kg study): > 10 µM
fraction unbound at 4 h, 1000 ng/g [5]: 0.001
fraction unbound at 4 h, 1000 ng/g [6]: 0.006
selectivity, activity against mGlu3 (mGlu3): inactive
fraction unbound at 4 h, 1000 ng/g [7]: 0.005
% Parent Remaining [10]: 20%
selectivity, activity against mGlu1 (mGlu1): inactive
selectivity, activity against mGlu4 (mGlu4): inactive
Ki for binding relative to potency in the functional assay (rat mGlu5 [11]; [3H]methoxyPEPy competition versus calcium mobilization IC50): approximately eight fold less
SMILES: Cc1nc2cc(-c3cc(F)cc(C#N)c3)ccc2s1 [Compound 18, 3-fluoro-5-(2-methylbenzo[d]thiazol-5-yl)benzonitrile]
progressive ratio responding for OSS stimuli (C57Bl/6J mice [8]; 3, 10, 30 mg/kg i.p.): dose dependently reduce
progressive ratio responding for food reinforcer (C57Bl/6J mice [9]): no significant effects
inhibition of marble burying (male CD-1 mice; 30 mg/kg ip): Significant inhibition
block of radioligand binding (rat mGlu5 [11]; [3H]3-methoxy-5-(pyridin-2-ylethynyl)pyridine, at the highest concentration): almost completely block the binding of the radioligand

SMILES: Cc1nc(C#Cc2cccnc2)cs1 [MTEP, 3-[(2-methyl-1,3-thiazol-4-yl)ethynyl]pyridine, reference compound]
progressive ratio responding for OSS stimuli (C57Bl/6J mice [8]; 1.5, 5, 15 mg/kg i.p.): dose-dependently reduced
inhibition of marble burying (male CD-1 mice; 15 mg/kg ip, positive control): significant effect
